Experiment [1] relates to Escherichia coli. Briefly: Antibacterial activity against Escherichia coli ATCC 25922 assessed as growth inhibition at 4 mg/disc after 24 hrs by disc diffusion assay. The format is functional. The procedure, abridged:
(§1)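 Disc diffusion. Suspension at 0.5 McFarland mixed 1/10 into Mueller Hinton agar. 5 mm sterile filter-paper discs, set in stainless steel cylinders, moistened with compound in chloroform at 4 mg/disc. Plates incubated 24 h at 30 °C; inhibition zone diameter (mm, mean) measured.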

The subject of the next experiment is Candida albicans. Put plainly: Antifungal activity against Candida albicans ATCC 10231 assessed as growth inhibition at 4 mg/disc after 48 hrs by disc diffusion assay. The format is functional. The gist of the method: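 Candida albicans suspension at 0.5 McFarland mixed 1/10 into Sabouraud agar. 5 mm filter-paper discs in steel cylinders, loaded with compound in chloroform at 4 mg/disc; nystatin control at 100 µg/disc. Incubated 48 h at 28 °C; inhibition zone diameter (mm) measured.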

Experiment [2] concerns Kocuria rhizophila. Briefly: Antibacterial activity against Sarcina luteus ATCC 9341 assessed as growth inhibition at 4 mg/disc after 24 hrs by disc diffusion assay. Format: functional, DC2201. The procedure, abridged:
as §1

Experiment [3] relates to Pseudomonas aeruginosa. Put plainly: Antibacterial activity against Pseudomonas aeruginosa ATCC 27853 assessed as growth inhibition at 4 mg/disc after 24 hrs by disc diffusion assay. Format: functional. The gist of the method: as §1
For experiment [4], the system named is Staphylococcus aureus. Put plainly: Antibacterial activity against Staphylococcus aureus ATCC 25923 assessed as growth inhibition at 4 mg/disc after 24 hrs by disc diffusion assay. The format is functional. The procedure, abridged:
as §1

Experiment [5] concerns Bacillus subtilis. Put plainly: Antibacterial activity against Bacillus subtilis assessed as growth inhibition at 4 mg/disc after 24 hrs by disc diffusion assay. Format: functional. The gist of the method: as §1
Experiment [6] concerns Staphylococcus aureus. Put plainly: Antibacterial activity against Staphylococcus aureus ATCC 25923 assessed as growth inhibition after 24 hrs by broth microdilution assay. Format: functional. Conditions: ATCC 25923, 24 h. The gist of the method:
(§2)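 Broth microdilution in Mueller Hinton broth. Inoculum adjusted to 0.5 McFarland. Compounds dissolved in 50% DMSO at 250 mg/mL (stock), then two-fold serial dilutions over 250 to 0.12 mg/mL. Further broth plus 5 µL inoculum added per well. Incubated 24 h at 37 °C, screened twice per organism. MIC is the lowest concentration with no visible growth; chloramphenicol MIC expressed in µg/mL.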

For experiment [7], the system named is Kocuria rhizophila. Put plainly: Antibacterial activity against Sarcina luteus ATCC 9341 assessed as growth inhibition after 24 hrs by broth microdilution assay. Conditions: DC2201, 24 h. Format: functional. The procedure, abridged:
as §2

For experiment [8], the system named is Bacillus subtilis. Briefly: Antibacterial activity against Bacillus subtilis assessed as growth inhibition after 24 hrs by broth microdilution assay. The format is functional. The gist of the method: as §2
In experiment [9] the test system is Pseudomonas aeruginosa. Briefly: Antibacterial activity against Pseudomonas aeruginosa ATCC 27853 assessed as growth inhibition at 30 ug/disc after 24 hrs by disc diffusion assay. Conditions: ATCC 27853, 24 h, read-out: DIZ. Format: functional. The procedure, abridged:
(§3)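 Chloramphenicol control discs at 30 µg/disc on Mueller Hinton agar seeded 1/10 with 0.5 McFarland suspension. Incubated 24 h at 30 °C; inhibition zone diameter (mm) read.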

The subject of experiment [10] is Kocuria rhizophila. Briefly: Antibacterial activity against Sarcina luteus ATCC 9341 assessed as growth inhibition at 30 ug/disc after 24 hrs by disc diffusion assay. The conditions noted are these: DC2201, 24 h, read-out: DIZ. Format: functional. The procedure, abridged: as §3
Experiment [11] concerns Staphylococcus aureus. Briefly: Antibacterial activity against Staphylococcus aureus ATCC 25923 assessed as growth inhibition at 30 ug/disc after 24 hrs by disc diffusion assay. Format: functional. Conditions: ATCC 25923, 24 h, read-out: DIZ. The procedure, abridged: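 Disc diffusion. A 0.5 McFarland bacterial suspension was mixed 1/10 with Mueller Hinton agar. Sterile 5 mm filter paper discs, set in sterile steel cylinders, were loaded at 30 µg/disc (the reference antibiotic dose; test compounds were 4 mg/disc in chloroform). Plates were incubated 24 h at 30 °C, and the inhibition zone diameter (mm, mean) was measured.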

Experiment [12] has as its system Escherichia coli. Put plainly: Antibacterial activity against Escherichia coli ATCC 25922 assessed as growth inhibition at 30 ug/disc after 24 hrs by disc diffusion assay. Format: functional. The conditions noted are these: ATCC 25922, 24 h, read-out: DIZ. The procedure, abridged: as §3
In experiment [13] the test system is Bacillus subtilis. Put plainly: Antibacterial activity against Bacillus subtilis assessed as growth inhibition at 30 ug/disc after 24 hrs by disc diffusion assay. Conditions: read-out: DIZ. Format: functional. The procedure, abridged:
as §3

≈ marks a conversion by molar mass, not a printed value.

On to `O=C(OCC(F)(F)F)[C@H]1C[C@H](C(=O)c2ccc(F)cc2)N2N=CC=C[C@@H]12`, for which the “diameter of the inhibition zone (DIZ)” value in the experiment with Escherichia coli [1] came out at 26 mm; in the experiment with Candida albicans it was 27 mm; with Kocuria rhizophila [2], 55 mm; in the experiment with Pseudomonas aeruginosa [3], 19 mm; with Staphylococcus aureus [4] it was 28 mm; with Bacillus subtilis [5], 31 mm.

`CCOC(=O)c1c(C(F)(F)F)c2cccnn2c1C(=O)c1ccc(C)cc1`: the “diameter of the inhibition zone (DIZ)” value with Escherichia coli [1] came to 40 mm; in the experiment on Candida albicans it was 32 mm; in the experiment with Kocuria rhizophila [2], 60 mm; in the experiment on Pseudomonas aeruginosa [3], 19 mm; with Staphylococcus aureus [4], 49 mm; in the experiment on Bacillus subtilis [5], 36 mm. The MIC with Staphylococcus aureus [6] came out at 160 µg/mL (≈ 425 µM); with Kocuria rhizophila [7], 100 µg/mL (≈ 266 µM); with Bacillus subtilis [8], 220 µg/mL (≈ 585 µM).

As for `O=C(OCC(F)(F)F)[C@H]1C[C@H](C(=O)c2ccc(Cl)cc2)N2N=CC=C[C@@H]12`, the “diameter of the inhibition zone (DIZ)” value is recorded as 35 mm in the experiment on Escherichia coli [1]; 37 mm in the experiment with Candida albicans; 58 mm in the experiment on Kocuria rhizophila [2]; 20 mm in the experiment with Pseudomonas aeruginosa [3]; 30 mm in the experiment on Staphylococcus aureus [4]; 33 mm with Bacillus subtilis [5].

In the case of `CCOC(=O)[C@H]1[C@H](C(F)(F)F)[C@@H]2C=CC=NN2[C@H]1C(=O)c1ccc(C)cc1`, the “diameter of the inhibition zone (DIZ)” value in the experiment on Escherichia coli [1] worked out at 27 mm; with Candida albicans, 31 mm; in the experiment on Kocuria rhizophila [2], 61 mm; in the experiment on Pseudomonas aeruginosa [3], 21 mm; with Staphylococcus aureus [4], 29 mm; in the experiment on Bacillus subtilis [5], 38 mm. The minimal inhibitory concentration (MIC) with Staphylococcus aureus [6] worked out at 4200 µg/mL (≈ 11000 µM); in the experiment on Kocuria rhizophila [7] it was 90 µg/mL (≈ 237 µM); in the experiment on Bacillus subtilis [8] it was 200 µg/mL (≈ 526 µM).

As for `O=C(N[C@H](CO)[C@H](O)c1ccc([N+](=O)[O-])cc1)C(Cl)Cl` [CHLORAMPHENICOL], the zone of inhibition at 30 µg/disc was 19 mm in the experiment with Pseudomonas aeruginosa [9]; 30 mm in the experiment on Kocuria rhizophila [10]; 25 mm in the experiment with Staphylococcus aureus [11]; 29 mm with Escherichia coli [12]; 25 mm in the experiment on Bacillus subtilis [13]. The MIC in the experiment with Staphylococcus aureus [6], in the experiment on Kocuria rhizophila [7] and with Bacillus subtilis [8] was 0.25 µg/mL (≈ 0.774 µM) throughout.

`CCOC(=O)[C@H]1[C@H](C(F)(F)F)[C@@H]2C=CC=NN2[C@H]1C(=O)c1ccc(F)cc1`: the “diameter of the inhibition zone (DIZ)” value with Escherichia coli [1] is 31 mm; in the experiment with Candida albicans it was 29 mm; with Kocuria rhizophila [2] it was 58 mm; in the experiment with Pseudomonas aeruginosa [3] it was 21 mm; in the experiment with Staphylococcus aureus [4], 28 mm; in the experiment with Bacillus subtilis [5] it was 38 mm.

`CCOC(=O)c1c(C(F)(F)F)c2cccnn2c1C(=O)c1ccc(Cl)cc1`: the “diameter of the inhibition zone (DIZ)” value in the experiment with Escherichia coli [1] amounted to 42 mm; in the experiment on Candida albicans, 26 mm; with Kocuria rhizophila [2], 44 mm; with Pseudomonas aeruginosa [3], 18 mm; in the experiment on Staphylococcus aureus [4] it was 29 mm; with Bacillus subtilis [5], 38 mm.

`CCOC(=O)c1c(C(F)(F)F)c2cccnn2c1C(=O)c1ccc(F)cc1`: the “diameter of the inhibition zone (DIZ)” value in the experiment with Escherichia coli [1] was found to be 34 mm; with Candida albicans it was 29 mm; in the experiment with Kocuria rhizophila [2], 41 mm; in the experiment with Pseudomonas aeruginosa [3], 16 mm; with Staphylococcus aureus [4] it was 30 mm; in the experiment with Bacillus subtilis [5], 31 mm.

Consider `Cc1ccc(C(=O)[C@H]2C[C@H](C(=O)OCC(F)(F)F)[C@@H]3C=CC=NN23)cc1`, for which the “diameter of the inhibition zone (DIZ)” value came out at 28 mm with Escherichia coli [1]; 30 mm in the experiment with Candida albicans; 59 mm in the experiment on Kocuria rhizophila [2]; 20 mm in the experiment on Pseudomonas aeruginosa [3]; 30 mm with Staphylococcus aureus [4]; 39 mm in the experiment with Bacillus subtilis [5]. The MIC in the experiment with Staphylococcus aureus [6] turned out to be 3800 µg/mL (≈ 10400 µM); in the experiment on Kocuria rhizophila [7] it was 110 µg/mL (≈ 300 µM); with Bacillus subtilis [8], 180 µg/mL (≈ 491 µM).

The values above are taken from ChEMBL document CHEMBL2417536, “New pyridazine-fluorine derivatives: synthesis, chemistry and biological activity. Part II” (2013).
